Activity calls are given as the source filed them. The rule behind the calls is not given here.
Legend:
Type in all cases: functional
KM12 = experiment: Growth inhibition of human KM12 cells after 48 hrs by sulforhodamine B assay; conditions: KM12, 48 h
Outline: (§1)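 NCI 60-line panel, five concentrations (0.01–100 µM) from DMSO stock diluted in medium with gentamicin. Cells were plated 24 h before dosing, with time-zero plates fixed at drug addition, then exposed 48 h at 37 °C, 5% CO₂. Adherent cells were fixed with cold TCA (10% final) and suspension cells with 16% TCA. Staining used 0.4% SRB, solubilised in 10 mM Tris and read at 515 nm. GI₅₀ was taken from log concentration–% growth curves.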

ACHN = experiment: Growth inhibition of human ACHN cells after 48 hrs by sulforhodamine B assay; outline: as §1
NCI-H226 = experiment: Growth inhibition of human NCI-H226 cells after 48 hrs by sulforhodamine B assay; conditions: NCI-H226, 48 h; outline: as §1
NCI/ADR-RES = experiment: Growth inhibition of human NCI/ADR-RES cells after 48 hrs by sulforhodamine B assay; outline: as §1
HOP-92 = experiment: Growth inhibition of human HOP92 cells after 48 hrs by sulforhodamine B assay; conditions: HOP-92, 48 h; outline: as §1
PC-3 = experiment: Growth inhibition of human PC3 cells after 48 hrs by sulforhodamine B assay; conditions: PC-3, 48 h; outline: as §1
MCF7 = experiment: Growth inhibition of human MCF7 cells after 48 hrs by sulforhodamine B assay; conditions: MCF7, 48 h; outline: as §1
UACC-257 = experiment: Growth inhibition of human UACC257 cells after 48 hrs by sulforhodamine B assay; conditions: UACC-257, 48 h
Outline: (§2)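 Adherent lines plated and held 24 h at 37 °C, 5% CO2, 100% humidity; time-zero plates TCA-fixed at drug addition. Drugs from DMSO stocks were made into five concentrations by 10-fold or half-log serial dilution and applied for 48 h continuous exposure. Cells were fixed with cold TCA (10% final) for 60 min at 4 °C, then stained with 0.4% SRB in 1% acetic acid for 10 min. Dye was solubilized in 10 mM Tris base and read at 515 nm. GI50 was taken from log concentration–growth curves.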

HCT-116 = experiment: Growth inhibition of human HCT116 cells after 48 hrs by sulforhodamine B assay; conditions: HCT-116, 48 h; outline: as §1
[1] = Cytotoxicity against human lung cancer cells after 48 hrs by sulforhodamine B assay; conditions: Cancer cell lines
Outline: (§3)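 NCI five-dose screen: about 60 human tumour lines grouped into nine subpanels were plated and incubated 24 h before dosing. Compounds went in as DMSO stock and were diluted in medium to five final concentrations (0.01–100 µM). Exposure was 48 h continuous at 37 °C, 5% CO₂, followed by TCA fixation and SRB staining read at 515 nm. Per-line GI₅₀, TGI and LC₅₀ came from log concentration–% growth curves, averaged per subpanel as MG-MID.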

BT-549 = experiment: Growth inhibition of human BT549 cells after 48 hrs by sulforhodamine B assay; conditions: BT-549, 48 h; outline: as §1
SNB-19 = experiment: Growth inhibition of human SNB19 cells after 48 hrs by sulforhodamine B assay; conditions: SNB-19, 48 h; outline: as §2
[2] = Cytotoxicity against human melanoma cells after 48 hrs by sulforhodamine B assay; conditions: Melanoma cell; for CC50: read-out: LC50 (the source's name); outline: as §3
EKVX = experiment: Growth inhibition of human EKVX cells after 48 hrs by sulforhodamine B assay; outline: as §1
CCRF-CEM = experiment: Growth inhibition of human CCRF-CEM cells after 48 hrs by sulforhodamine B assay; outline: as §1
SK-MEL-2 = experiment: Growth inhibition of human SK-MEL-2 cells after 48 hrs by sulforhodamine B assay; outline: as §2
OVCAR-4 = experiment: Growth inhibition of human OVCAR4 cells after 48 hrs by sulforhodamine B assay; conditions: OVCAR-4, 48 h; outline: as §1
IGROV-1 = experiment: Growth inhibition of human IGROV1 cells after 48 hrs by sulforhodamine B assay; conditions: IGROV-1, 48 h; outline: as §1
TK-10 = experiment: Growth inhibition of human TK10 cells after 48 hrs by sulforhodamine B assay; conditions: TK-10, 48 h; outline: as §2
UACC-62 = experiment: Growth inhibition of human UACC62 cells after 48 hrs by sulforhodamine B assay; conditions: UACC-62, 48 h; outline: as §2
COLO 205 = experiment: Growth inhibition of human COLO205 cells after 48 hrs by sulforhodamine B assay; conditions: COLO 205, 48 h; outline: as §1
[3] = Growth inhibition of human NCI-H322 cells after 48 hrs by sulforhodamine B assay; conditions: NCI-H322, 48 h; outline: as §1
DU-145 = experiment: Growth inhibition of human DU145 cells after 48 hrs by sulforhodamine B assay; conditions: DU-145, 48 h; outline: as §1
NCI-H522 = experiment: Growth inhibition of human NCI-H522 cells after 48 hrs by sulforhodamine B assay; conditions: NCI-H522, 48 h; outline: as §1
SF-295 = experiment: Growth inhibition of human SF295 cells after 48 hrs by sulforhodamine B assay; conditions: SF-295, 48 h; outline: as §1
[4] = Cytotoxicity against human colon cancer cells after 48 hrs by sulforhodamine B assay; conditions: Cancer cell lines; outline: as §3
MOLT-4 = experiment: Growth inhibition of human MOLT4 cells after 48 hrs by sulforhodamine B assay; conditions: MOLT-4, 48 h; outline: as §1
SK-MEL-5 = experiment: Growth inhibition of human SK-MEL-5 cells after 48 hrs by sulforhodamine B assay; conditions: SK-MEL-5, 48 h; outline: as §2
SR = experiment: Growth inhibition of human SR cells after 48 hrs by sulforhodamine B assay
Outline: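 Suspension leukemia line pre-incubated 24 h at 37 °C, 5% CO2; time-zero plates fixed at drug addition. Five drug concentrations were made by serial dilution from DMSO stocks and applied for 48 h. Settled cells were fixed with 80% TCA (16% final), stained with 0.4% SRB in 1% acetic acid, solubilized in 10 mM Tris base, and read at 515 nm. GI50 = concentration giving 50% decrease in net growth.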

| Structure (SMILES) | GI50 (KM12) [µM] | GI50 (ACHN) [µM] | GI50 (NCI-H226) [µM] | GI50 (NCI/ADR-RES) [µM] | GI50 (HOP-92) [µM] | GI50 (MCF7) [µM] | GI50 (UACC-257) [µM] | GI50 (HCT-116) [µM] | GI50 [1] [µM] | TGI [1] [µM] | GI50 (BT-549) [µM] | GI50 (SNB-19) [µM] | GI50 [2] [µM] | TGI [2] [µM] | CC50 [2] [µM] | GI50 (EKVX) [µM] | GI50 (CCRF-CEM) [µM] | GI50 (OVCAR-4) [µM] | GI50 (IGROV-1) [µM] | GI50 (TK-10) [µM] | also measured |
| --- | --- | --- | --- | --- | --- | --- | --- | --- | --- | --- | --- | --- | --- | --- | --- | --- | --- | --- | --- | --- | --- |
| Cc1c2c(nn1C(=O)c1nn(-c3ccc(Cl)cc3)cc1O)-c1ccccc1CC2 | 0.07 | 0.048 | 0.045 | 0.046 | 0.052 | 0.121 | 0.21 | 0.034 | 0.047 | 68.1 | 0.029 | 0.045 | 0.14 | 52.1 | 86.4 | 0.071 | 0.057 | 0.264 | 0.043 | 0.033 | GI50 (PC-3): 0.037 µM; GI50 (SK-MEL-2; SK-MEL-2, 48 h): 5.54 µM; GI50 (UACC-62): 0.051 µM; GI50 (COLO 205): 0.291 µM; GI50 [3]: 0.054 µM; GI50 (DU-145): 0.05 µM; GI50 (NCI-H522): 0.055 µM; GI50 (SF-295): 0.02 µM; GI50 [4]: 0.221 µM; TGI [4]: 86.3 µM; GI50 (MOLT-4): 0.043 µM; GI50 (SK-MEL-5): 0.37 µM |
| N#Cc1cnn(C(=O)c2nn(-c3ccc(Cl)cc3)cc2O)c1N | 0.38 | 0.32 | 0.37 | 0.37 | 0.4 | 0.36 | 0.56 | 0.26 | 0.32 | 10.8 | 0.29 | 0.45 | 0.46 | 11.9 | 65 | 0.38 | 0.28 | 0.46 | 0.36 | 0.28 | GI50 (PC-3): 0.33 µM; LC50 (concentration causing 50% net cell kill) [1]: 69.4 µM; GI50 (SK-MEL-2; SK-MEL-2, 48 h): 0.91 µM; GI50 (SR): 0.28 µM; GI50 (UACC-62): 0.3 µM; GI50 (COLO 205): 0.91 µM; GI50 [3]: 0.44 µM; GI50 (DU-145): 0.57 µM; GI50 (NCI-H522): 0.21 µM; GI50 (SF-295): 0.16 µM; GI50 [4]: 0.61 µM; TGI [4]: 12.6 µM; CC50 ([4]; read-out: LC50 (the source's name)): 64.3 µM; GI50 (MOLT-4): 0.29 µM; GI50 (SK-MEL-5): 0.48 µM |
| CC1=NN(C(=O)c2nn(-c3ccc(Cl)cc3)cc2O)C(=O)C1 | 2.27 | 0.88 | 1.4 | 1.89 | 3.67 | 3.61 | 1.06 | 0.68 | 1.82 | 78.2 | 0.65 | 3.16 | 1.82 | 70.5 | 93.6 | 2.21 | 0.42 | 2.4 | 0.51 | 0.79 | GI50 (SR): 0.42 µM; GI50 (UACC-62): 1.8 µM; GI50 (COLO 205): 4.81 µM; GI50 [3]: 0.85 µM; GI50 (DU-145): 5.22 µM; GI50 (NCI-H522): 2.84 µM; GI50 (SF-295): 0.23 µM; GI50 [4]: 3.09 µM; TGI [4]: 95.4 µM; GI50 (MOLT-4): 1.87 µM; GI50 (SK-MEL-5): 1.7 µM |
| O=C(c1nn(-c2ccc(Cl)cc2)cc1O)n1nc(-c2ccco2)cc1C(F)(F)F | 5.88 | 2.53 | 2.71 | 1.6 | 4.9 | 3.51 | 2.67 | 2 | 3.19 | 78.9 | 1.14 | 4.37 | 4.14 | 63.7 | 89.4 | 1.99 | 0.69 | 2.43 | 0.92 | 1.45 | GI50 (PC-3): 26.3 µM; GI50 (SK-MEL-2; SK-MEL-2, 48 h): 3.82 µM; GI50 (UACC-62): 2.16 µM; GI50 (COLO 205): 2.97 µM; GI50 [3]: 0.83 µM; GI50 (DU-145): 10.5 µM; GI50 (NCI-H522): 2.67 µM; GI50 (SF-295): 0.48 µM; GI50 [4]: 4.59 µM; TGI [4]: 88.5 µM; GI50 (MOLT-4): 2.55 µM; GI50 (SK-MEL-5): 2.49 µM |
| Cc1cc(C)n(C(=O)c2nn(-c3ccc(Cl)cc3)cc2O)n1 | 5.07 | 3.77 | 4.66 | 4.42 | 4.52 | 4.52 | 16.6 | 3.42 | 4.69 | 81.7 | 2.19 | 3.6 | 4.95 | 71.4 | 92.8 | 4.87 | 3.66 | 9.19 | 3.16 | 4.71 | GI50 (PC-3): 7.05 µM; GI50 (SR): inactive; GI50 (UACC-62): 3.46 µM; GI50 (COLO 205): 18.5 µM; GI50 [3]: 6.17 µM; GI50 (DU-145): 6.23 µM; GI50 (NCI-H522): 7.37 µM; GI50 (SF-295): 1.81 µM; GI50 [4]: 8.13 µM; TGI [4]: 85.1 µM; GI50 (SK-MEL-5): 6.76 µM |
| O=C1CC(=O)N(C(=O)c2nn(-c3ccc(Cl)cc3)cc2O)N1 | 1.16 | 0.58 | 0.73 | 0.94 | 0.5 | 1.56 | 1.86 | 0.34 | 0.51 | 80.3 | 0.37 | 0.51 | 1.6 | 50.1 | 85.2 | 0.85 | 0.42 | 1.52 | 0.38 | 0.35 | GI50 (PC-3): 0.36 µM; GI50 (SK-MEL-2): inactive; GI50 (SR): 0.26 µM; GI50 (UACC-62): 0.39 µM; GI50 (COLO 205): 0.94 µM; GI50 [3]: 0.53 µM; GI50 (DU-145): 0.98 µM; GI50 (NCI-H522): 0.3 µM; GI50 (SF-295): 0.15 µM; GI50 [4]: 1.51 µM; TGI [4]: 86.2 µM; GI50 (MOLT-4): 0.41 µM; GI50 (SK-MEL-5): 1.92 µM |

Source: ChEMBL document CHEMBL1156332, “Polysubstituted pyrazoles, part 6. Synthesis of some 1-(4-chlorophenyl)-4-hydroxy-1H-pyrazol-3-carbonyl derivatives linked to nitrogenous heterocyclic ring systems as potential antitumor agents” (2010)
